Beta cell apopt: beta cell apoptosis inhibition; protection from apoptosis, % (no concentration beside the values); INS-1E cytokine-induced death, ATP luminescence, 48 h; percent of positive-control rescue, neutral wells zero; 300,000 compounds, 0.8% hits;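 active = Every replicate reaches about 75%, or at least half do and their mean reaches it too, limit read from the data; inconclusive = At least half of replicates reach the limit but their mean does not; inactive = Under half of replicates reach the limit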;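 also: higher means more ATP so stronger rescue from cytokine killing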
HIF act: HIF pathway transcriptional activation; activation, % at 7.5 µM (by protocol); 300,000 compounds, 0.32% hits; U2OS HRE-luciferase reporter, luminescence; normalized: DMSO 0%, desferrioxamine 100%; AID 1910;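 active = mean activation of at least 10% of the iron chelator positive control signal, with at least half of replicates also reaching 10%; inconclusive = mean and replicate majority disagree about reaching 10%; inactive = mean and most replicates under 10%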
T cruzi repl: blocks replication of Trypanosoma cruzi | T. cruzi beta-gal in NIH3T3, luminescence, 90 h | inhibition, % (test concentration not listed) | 300,000 compounds, 1.4% hits | AID 1885;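 active = mean inhibition across valid replicates above about 55%, limit read from the data; inconclusive = mean below that limit but half or more replicates reach it; inactive = mean below it, under half of replicates reach it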;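 also: signal also drops with host cell toxicity which is not excluded here; higher percent means less beta-gal luminescence so fewer parasites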
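System: Mouse NIH/3T3 fibroblasts infected with β-gal-expressing T. cruzi Tulahuen C4 | Quantity: NIH/3T3 cells, 5,000 per well | Reagent: 5000 reporter trypomastigotes per well | Dosing: Compound pinned at 50 nL/well, DMSO | Schedule: 3 h host attachment, then at least 90 h co-culture | Detection: GalScreen luminescence, 60 min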
A1 inh: inhibitors of the anti-apoptotic protein A1, read as caspase activation; AID 2462; MEF A1-2A-BIM cells, Caspase-Glo 3/7 luminescence, 3 h; percent of clofoctol response, vehicle zero; 330,000 compounds, 0.066% hits; caspase activation, % (concentration not given with the values);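 active = over half of replicate activation scores above 10%, or exactly half above 10 with the replicate mean above 10; inconclusive = replicate mean below 10 yet half the replicates above 10; inactive = over half of replicates below 10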
KLF5 inh: kruppel-like factor 5 inhibition | DLD-1 KLF5 promoter-luciferase reporter, luminescence | inhibition, % at 5 µM | 290,000 compounds, 0.23% hits | AID 1700;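 active = inhibition above a per-plate limit of that plate's mean compound inhibition plus 3 SD, cut at about 60% in these data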;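 also: higher means less KLF5 promoter-driven luciferase light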
Of the large screens only hits and unclear results are named; the others gave an inactive call. An excerpt weighted towards active compounds, which were near 2.3% of everything screened.

CCS(=O)(=O)c1ccc(OC)c(N=Nc2ccc(O)c3ncccc23)c1	Beta cell apopt 108
N=c1c2c(ncn1Cc1ccco1)Oc1ccc3ccccc3c1C2c1ccccc1 (centres undefined)	none (no result: Beta cell apopt)
COc1ccc(N(C(=O)Cn2nnc(-c3ccc(C)o3)n2)C(C(=O)NC2CCCC2)c2ccncc2)cc1 (centres undefined)	none
CCCn1c(NC(=O)c2ccc(F)cc2)nc2ccccc21	T cruzi repl 84
CCOC(=O)CNC(=O)CSc1nnc(Cn2cnc3ccccc32)n1C	HIF act 12.3
CC(C)C(=O)NC(Nc1cc(C(F)(F)F)ccc1Cl)C(Cl)(Cl)Cl (centres undefined)	none
COCCC(=O)N1CCC(C(=O)Nc2ccc(Oc3ccccc3)nc2)CC1	none
CC(=O)N1CC(C)Sc2ccc(S(=O)(=O)NC(C)c3ccccc3)cc21 (centres undefined)	none
O=C(OCCOCCN=C1NS(=O)(=O)c2ccccc21)c1ccc(F)cc1	none
O=C(c1cccc(Cl)c1)c1nn(-c2ccccc2)c(=O)cc1C(F)(F)F	Beta cell apopt 107
CCOC(=O)[C@@H]1[C@H]2COc3cc(OC)ccc3[C@H]2N2C(=O)N(c3ccc(C)cc3)C(=O)[C@@]12C	none
Cc1cc(N2CCOCC2)n2ncc(-c3ccccc3)c2n1	Beta cell apopt 99.9
COc1ccc(OC)c(Nc2cc(C)c3ccccc3n2)c1	KLF5 inh 65 (no result: Beta cell apopt)
COc1ccc(S(=O)(=O)N2CC(C)N(C(=O)N(C)C)C2C)cc1 (centres undefined)	none
CSCC[C@H](NC(=O)N1CCn2c1nc1ccccc12)C(=O)NCc1ccc(C)cc1	none
Cc1cccc(NC2=C(NC(=O)c3ccccc3)C(=O)c3ccccc3C2=O)c1	Beta cell apopt 78
CS(=O)(=O)Nc1ccc(C2=NN(C(=O)c3cccc(F)c3)C(c3cccs3)C2)cc1 (centres undefined)	A1 inh 5.4
C=Cc1ccc(Cn2nc(-c3ccccc3)ccc2=O)cc1	none
O=C(Nc1ccc(Cc2ccncc2)cc1)c1cccc([N+](=O)[O-])c1	none
Cc1ccc(S(=O)(=O)NC2=NCN(C(C)C)CN2)cc1	none
COc1ccccc1CNC(=O)CN1CCN(c2ccc(C(C)=O)cc2)CC1	none
O=C(Nc1cccc(S(=O)(=O)N2CCCCC2)c1)C1CC1	none (no result: HIF act, T cruzi repl, KLF5 inh)
COc1cccc(NC(=S)/C(=C(\[O-])c2cc(C)n(-c3ccccc3F)c2C)[n+]2ccc(N(C)C)cc2)c1	T cruzi repl 75.3
Cc1cccc(N2CCN(C(=O)c3c(-c4ccccc4)noc3C)CC2)c1C	none
O=C(CCl)N(CCc1ccccc1)CCc1ccccc1	T cruzi repl 56
COc1ccc(CNC(=O)CCNS(=O)(=O)c2ccc(NC(C)=O)cc2)cc1OC	none (no result: HIF act, T cruzi repl, KLF5 inh)
O=c1[nH]c2ccccc2nc1NCc1ccccc1	none
COc1ccc(/C=C/C(=O)Nc2cc(C)nn2-c2nc3ccccc3[nH]2)cc1	T cruzi repl 55
O=C(c1ccc(-c2nnc(-c3ccccc3)o2)cc1)N1CCCCCC1	HIF act 40
COc1ccccc1/C=C1\SC(=S)N(CC(=O)Nc2nnc(C)s2)C1=O	Beta cell apopt 98
CCN(CC)c1ccc(CNc2nc3ccccc3n2CCN2CCCCC2)cc1	Beta cell apopt 88, T cruzi repl 60
CCc1nc(Nc2ccncc2)c2oc3ccccc3c2n1	T cruzi repl 65.7
Cn1c(N=Nc2ccccc2)nc2ccccc21	none
O=[N+]([O-])c1ccc(/C=[N+](\[O-])CCO)o1	T cruzi repl 59 (no result: Beta cell apopt)
CN(CC1CCCN(CCc2cccc(C(F)(F)F)c2)C1)C(=O)c1cc2ccccc2o1 (centres undefined)	T cruzi repl 65 (no result: Beta cell apopt, A1 inh)
CCC(=O)NC(c1ccc(OC)cc1)c1c(O)ccc2ccccc12 (centres undefined)	none
COc1ccc(/C=N/NC(=O)c2ccoc2C)cc1O	HIF act 261
CC(C)n1c(/C=C/[C@@H](O)C[C@@H](O)CC(=O)O)c(-c2ccc(F)cc2)c2ccccc21	none
O=S1(=O)N=C(Nc2ccc(N3CCOCC3)cc2)c2ccccc21	none
Cc1ccc(Sc2cc(C)nc(-c3ccccn3)n2)cc1	Beta cell apopt 86.7

Assay outcomes deposited in PubChem BioAssay by several laboratories.
